MrgX1 antag: human MrgX1 receptor antagonism, primary screen | B-score at 10 µM | 1.3% of 310,000 active | Q96LB2 | MRGX1-HEK293 calcium flux, Fluo-4, BAM8-22 antagonism; active compounds read low;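 active means calcium-response B-score plate-corrected more than 3 library SD below zero, starting fluorescence within 5 deviations, no agonist response on first addition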;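 further: peak minus trough fluorescence over baseline after final BAM8-22 challenge near maximal dose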
Target sequence (Q96LB2 whole entry, looked up): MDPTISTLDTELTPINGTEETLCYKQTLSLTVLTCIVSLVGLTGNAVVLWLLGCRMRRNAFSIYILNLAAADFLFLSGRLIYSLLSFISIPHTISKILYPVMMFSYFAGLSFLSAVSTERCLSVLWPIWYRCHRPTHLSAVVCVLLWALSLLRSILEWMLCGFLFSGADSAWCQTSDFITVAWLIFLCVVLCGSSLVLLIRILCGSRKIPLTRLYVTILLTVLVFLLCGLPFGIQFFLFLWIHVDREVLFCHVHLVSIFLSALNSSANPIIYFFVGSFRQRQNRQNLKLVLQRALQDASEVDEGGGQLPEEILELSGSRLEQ
RGS4 pot: potentiators or activators of RGS4 | 0.92% of 310,000 active | B-score at 10 µM | HEK293 M3R/inducible RGS4, carbachol calcium flux Fluo4; active compounds read low | AID 463111;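 active means B-score of the integrated calcium signal more than 4 SD below the library mean, with starting fluorescence not abnormally high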;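 further: negative B-score means reduced calcium response which marks RGS4 activation or potentiation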
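test system = M3R-expressing HEK293 line, RGS4 induced by doxycycline | probe or stimulus = carbachol at ECmax as muscarinic agonist stimulus | timing = dye loading 30 min 37 °C, buffer rest 30 min RT | signal = calcium dye Fluo4 fluorescence | evaluation = B score from integrated fluorescence ratio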
RGS4 block: human RGS4 inhibition. P49798. HEK293 M3R/RGS4 inducible, Fluo-4 calcium flux; active compounds read high; triggered by carbachol at its EC20. B-score at 10 µM. 0.45% of 310,000 active. AID 463165;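 active means B-score, a plate-corrected calcium signal, over three deviations above library mean, with baseline fluorescence within five deviations of library mean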;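 further: RGS4 expression induced by doxycycline in cells with stable M3 receptor; B-score is computed from the integrated fluorescence ratio over baseline after carbachol; higher B-score means a larger calcium signal and so more RGS4 inhibition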
Target sequence (P49798 whole entry, looked up): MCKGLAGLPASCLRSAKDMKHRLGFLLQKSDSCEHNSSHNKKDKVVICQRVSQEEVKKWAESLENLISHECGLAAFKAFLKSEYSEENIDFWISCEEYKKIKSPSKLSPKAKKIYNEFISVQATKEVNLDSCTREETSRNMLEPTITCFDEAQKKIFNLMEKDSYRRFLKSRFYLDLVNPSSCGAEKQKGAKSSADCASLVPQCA
MrgX1 agonist: agonists of human MrgX1 receptor. 0.44% of 310,000 active. B-score at 10 µM. MrgX1-HEK293 cells, Fluo-4 calcium fluorescence, agonist mode; active compounds read high;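 active means calcium response B-score plate-corrected fluorescence ratio at least 3 library SD, with starting fluorescence B-score inside 5 SD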
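Assay system: MrgX1-expressing HEK293 cells / Amount: fifteen thousand cells per well / Doses: test compound in the initial addition of three / Timing: cells plated overnight, dye loaded 0.5 h 37 °C, 0.5 h room temperature / Technique: kinetic calcium dye fluorescence, Fluo-4 NW / Control set: positive and negative controls per plate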
MrgX1 PAM: allosterically activates human MrgX1 receptor signaling; Q96LB2; MrgX1-HEK293, Fluo-4 calcium flux, FDSS; active compounds read high; B-score at 10 µM; 0.63% of 310,000 active; AID 588675;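 active means plate-corrected calcium response at least 3 library SD above typical, normal starting fluorescence, not activating the receptor alone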;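 further: compound read alongside a low EC10 to EC30 dose of BAM8-22 agonist; peak minus trough fluorescence over baseline measured at the second addition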
MrgX1 ant reconf: reconfirmed antagonist of human MrgX1 receptor signaling; MrgX1-HEK293, BAM8-22 calcium flux, Fluo-4; active compounds read low; shares compounds with MrgX1 antag; 19% of 2,300 active; remaining BAM8-22 calcium response % of control (active compounds read low), % at 10 µM;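 active means remaining agonist calcium response no higher than 100% minus 3 SD of agonist-only control wells, with starting fluorescence near control levels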;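 further: agonist BAM8-22 given at a near maximal EC90 to ECmax level; peak minus minimum fluorescence divided by baseline after agonist addition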
HEK293 Ca flux: MrgX1 antagonist counter-screen hit in parental HEK293 cells; AID 624111; 2% of 4,000 active; shares compounds with MrgX1 antag; fluorescence ratio F(max-min)/F0 at 10 µM; Fluo-4 calcium fluorescence, FDSS;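 active means duplicate-averaged calcium fluorescence ratio at least three times the standard deviation of buffer wells, a nonspecific response in parental cells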
HEK293 Ca counter: activity in parental HEK293 cells without MrgX1; shares compounds with MrgX1 antag; parental HEK293 calcium flux, Fluo-4 fluorescence ratio; active compounds read high; fluorescence ratio F(max-min)/F0 at 10 µM; 0.4% of 4,000 active; AID 624114;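 active means calcium fluorescence ratio, averaged over duplicates, at least 3 SD of the buffer-well ratio, meaning a nonspecific response in receptor-free cells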;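 further: untransfected parental HEK293 lacking MrgX1 used as counterscreen for MrgX1 allosteric activators; fluorescence change taken during the second addition on a kinetic imager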
HEK293 Ca cntr2: counter-screen for MrgX1 activators: effect in parental HEK293 cells; shares compounds with MrgX1 antag; Fluo-4 calcium fluorescence (FDSS); active compounds read high; fluorescence ratio F(max-min)/F0 at 10 µM; 8.7% of 4,000 active;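 active means calcium fluorescence ratio at least three times the spread of buffer wells, meaning a non-specific response in parental cells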
Starred values were filed as active, the others as inactive; i = inactive; nt = no result shown. Only some compounds are listed: those with a hit (about 3.5% of all), similar ones and a draw of the others.

SMILES	MrgX1 antag	RGS4 pot	RGS4 block	MrgX1 agonist	MrgX1 PAM	MrgX1 ant reconf	HEK293 Ca flux	HEK293 Ca counter	HEK293 Ca cntr2
CCc1ccc(OC(C)C(=O)Nc2ccc(S(=O)(=O)Nc3nccs3)cc2)cc1 (stereo not drawn)	-6.55*	i	i	i	i	74.1%*	i	i	46.5*
Cc1nn(C)c(Cl)c1CN1CCN(C2CCCC2)C(CCO)C1 (stereo not drawn)	-10.5*	i	i	i	i	i	i	i	i
O=C(CCCl)N1CCCC2(CCCCC2)C1	i	i	i	i	i	nt	nt	nt	nt
CC1=CC(C)(C)N2C(=O)C3(C(C#N)=C(N)OC4=C3C(=O)CC(C)(C)C4)c3cccc1c32 (stereo not drawn)	nt	i	i	nt	nt	nt	nt	nt	nt
COc1ccc(Cl)cc1NC(=O)CSc1nc(=O)n(CCN(C)C)c2c1CCCC2	i	i	i	i	i	nt	nt	nt	nt
COC(=O)c1cc(-c2ccc(OC)c(OC)c2)c2c(=O)[nH]c(=O)n(C)c2n1	i	i	i	i	i	nt	nt	nt	nt
CCOC(=O)N1CCN=C1SCc1ccc(Cl)c(Cl)c1	i	i	i	i	i	nt	nt	nt	nt
Cc1cccc(OCC(=O)Nc2ccc(CN3CCOCC3)cc2)c1C	-6.65*	i	i	i	i	i	i	i	i
COc1ccc(Br)cc1C(=O)Nc1cccc(NC(=O)c2ccco2)c1	i	i	i	i	i	nt	nt	nt	nt
CC(C)(C)N(Cc1ccccc1)C(=O)COC(=O)CSc1ccc([N+](=O)[O-])cc1	-9.9*	i	i	i	i	i	i	i	i
Cc1cccc(C)c1NC(=S)N(CCCN1CCOCC1)Cc1cccnc1	-4.89*	i	i	i	i	i	i	i	i
CSc1ccc(NC(=O)N2CC=C(n3c(=O)[nH]c4ccccc43)CC2)cc1	-4.66*	i	i	i	i	i	i	i	i
COC(=O)Nc1c(-c2ccccc2)nc2ccc(C)cn12	i	i	i	i	i	nt	nt	nt	nt
COc1cc(NC(=O)C2CSC3(C)CCC(=O)N23)c(OC)cc1Cl (stereo not drawn)	-7.85*	i	i	i	i	82.8%*	i	i	i
Cc1nn(C(=O)c2ccc([N+](=O)[O-])cc2)c(C)c1Br	i	i	i	i	i	nt	nt	nt	nt
O=C(CCN1C(=O)c2ccccc2C1=O)Nc1sc2c(c1C(=O)NCc1ccco1)CCCC2	-4.85*	i	i	i	i	i	i	i	i
N#CCSc1nnc(-c2ccc3c(c2)OCO3)o1	i	i	i	i	i	nt	nt	nt	nt
CC(C)(C)NC(=S)Nc1cccc(C(F)(F)F)c1	-5.22*	i	i	i	i	i	i	i	i
O=C(NCCCO)c1nnc(Cc2c(F)cccc2Cl)o1	i	i	i	i	i	nt	nt	nt	nt
Cc1cc(C)cc(-n2ncc3c2CCCC3NC(=O)CN2CCCCC2=O)c1 (stereo not drawn)	-8.32*	i	i	i	i	i	i	i	i
O=C(Nc1ccc(NC(=O)C2CCCCC2)nc1)c1cccc(F)c1	nt	i	i	nt	nt	nt	nt	nt	nt
Cn1nc(C(=O)Nc2cccc(Cl)c2)cc1C(=O)Nc1cccc(Cl)c1	-4.75*	i	i	i	i	i	i	i	i
O=C1/C(=C/c2cccs2)SC(=S)N1NS(=O)(=O)c1ccccc1	i	i	i	i	i	nt	nt	nt	nt
O=C(CSc1nc2ccccc2o1)N1CCCC1	i	i	i	i	i	nt	nt	nt	nt
CCCn1c(N)nc2ccccc21	-5.47*	i	i	i	i	i	i	i	i
SMILES	MrgX1 antag	RGS4 pot	RGS4 block	MrgX1 agonist	MrgX1 PAM	MrgX1 ant reconf	HEK293 Ca flux	HEK293 Ca counter	HEK293 Ca cntr2
Cc1ccc(-n2cc(S(=O)(=O)c3ccc(C)cc3)[nH]c2=O)cc1	-4.81*	i	i	i	i	i	i	i	i
Cc1csc(NC(=O)c2nc3nc(C)cc(C)n3n2)n1	-5.37*	i	i	i	i	i	i	i	i
COC(=O)c1ccc2c(=O)sc(N3CCC(C(N)=O)CC3)nc2c1	-7.62*	i	i	i	i	i	i	i	i
O=C(Nc1ccon1)c1ccc(Cl)s1	i	i	i	i	i	nt	nt	nt	nt
Cc1cccc(-c2nc(CSc3nc4c(c(=O)[nH]3)CCC4)c(C)o2)c1	-8.42*	i	i	i	i	81.5%*	i	i	i
O=C(Nc1ccc(CN2CCOCC2)cc1)c1cc2ccccc2o1	i	i	i	i	i	nt	nt	nt	nt
COC(=O)Cn1c(=NC(=O)c2sc3ccccc3c2Cl)sc2cc(S(N)(=O)=O)ccc21	i	i	i	i	i	nt	nt	nt	nt
O=C(Nc1cccnc1)c1cccc(S(=O)(=O)N2CCc3ccccc32)c1	i	i	i	i	i	nt	nt	nt	nt
COc1ccc(-c2nc3c(c4nnc(SC(C)C(=O)Nc5ccccc5)n24)COC(C)(C)C3)cc1 (stereo not drawn)	-6.54*	i	i	i	i	i	i	i	i
CCc1ccc(S(=O)(=O)/N=C2\C=C(NS(=O)(=O)c3ccccc3)C(=O)c3ccccc32)cc1	nt	i	i	nt	nt	nt	nt	nt	nt
O=C(Nc1nc(-c2ccccc2)cs1)c1ccc2c(=O)n3c(nc2c1)CCCCC3	-11.6*	i	i	i	i	9.6%*	i	i	i
Cc1ccccc1NC(=S)NCc1ccc2c(c1)cc(C)n2C	-5.34*	i	i	i	i	i	i	i	i
COc1ccc(OC)c(S(=O)(=O)N2CCC(C(=O)N(C)Cc3ccccc3)CC2)c1	i	i	i	i	i	nt	nt	nt	nt
COC(=O)c1nc(NNC(=O)c2ccccc2)sc1-c1ccccc1	i	i	i	i	i	nt	nt	nt	nt
